From ChEMBL document CHEMBL4130494, “Crassiflorone derivatives that inhibit Trypanosoma brucei glyceraldehyde-3-phosphate dehydrogenase (TbGAPDH) and Trypanosoma cruzi trypanothione reductase (TcTR) and display trypanocidal activity” (Eur J Med Chem, 2017)
Values after ≈ are worked out from the molar mass of the structure shown. Active and inactive are the calls of the source. The calls are words filed in the database; no cut-off is given here.

Legend:
[1] = target: Trypanothione reductase (Trypanosoma cruzi) (UniProt P28593); test: Inhibition of Trypanosoma cruzi trypanothione reductase assessed as reduction in NADPH consumption at 10 uM using 40 uM trypanothione disulfide as substrate by spectrophotometric method
Sequence of Trypanothione reductase (Trypanosoma cruzi) (P28593 whole entry, looked up): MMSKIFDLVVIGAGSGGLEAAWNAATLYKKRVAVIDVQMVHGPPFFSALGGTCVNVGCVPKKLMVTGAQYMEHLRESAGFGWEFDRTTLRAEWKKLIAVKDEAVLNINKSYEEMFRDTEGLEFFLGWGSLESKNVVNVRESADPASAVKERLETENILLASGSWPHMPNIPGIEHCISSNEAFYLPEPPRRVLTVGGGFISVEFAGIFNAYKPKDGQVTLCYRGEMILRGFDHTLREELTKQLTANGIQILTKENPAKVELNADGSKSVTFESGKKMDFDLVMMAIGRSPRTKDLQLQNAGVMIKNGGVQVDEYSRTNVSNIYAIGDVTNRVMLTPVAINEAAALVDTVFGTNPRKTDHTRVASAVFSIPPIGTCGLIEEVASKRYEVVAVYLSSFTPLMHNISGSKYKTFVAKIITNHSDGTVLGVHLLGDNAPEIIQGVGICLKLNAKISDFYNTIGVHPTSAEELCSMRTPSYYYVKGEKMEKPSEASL
Summary of the method: (§1)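 Recombinant TcTR (5–10 mU) at 25 °C in 40 mM HEPES, 1 mM EDTA, pH 7.5, 100 μM NADPH, 5% DMSO; started with trypanothione disulfide; NADPH consumption read at 340 nm; percentage inhibition calculated.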

[2] = tested on: 786-0; test: Cytotoxicity against human 786-O cells assessed as mitochondrial viability at 10 uM by CMXRos staining based high-content imaging analysis relative to control; type: cell-based; conditions: 786-0, 10 µM
Summary of the method: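 786-O cells kept in RPMI-1640 with 2 mM glutamine, 10% FCS, streptomycin and penicillin G; mitochondria of live cells stained with MitoTracker Red CMXRos and imaged by high-content imaging.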

[3] = target: T1, Pteridine reductase 1 (Leishmania major) (UniProt Q01782); test: Inhibition of Leishmania major pteridine reductase 1 assessed as reduction in conversion of dihydrobiopterin to tetrahydrobiopterin at 20 uM up to 50 mins in presence of NADPH by cytochrome c reduction coupled photometric assay relative to control
T1 sequence (whole entry): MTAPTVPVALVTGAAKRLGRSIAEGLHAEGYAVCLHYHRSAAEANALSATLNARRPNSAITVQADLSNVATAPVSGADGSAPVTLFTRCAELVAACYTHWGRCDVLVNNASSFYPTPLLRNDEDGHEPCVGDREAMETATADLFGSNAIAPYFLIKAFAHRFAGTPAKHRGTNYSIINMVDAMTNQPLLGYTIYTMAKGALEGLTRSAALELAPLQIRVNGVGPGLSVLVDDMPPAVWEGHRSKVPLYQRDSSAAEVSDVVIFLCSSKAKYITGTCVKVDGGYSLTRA

[4] = target: CYP2C9 (Homo sapiens, UniProt P11712); test: Inhibition of human CYP2C9 at 10 uM by P450-Glo assay relative to control; type: ADME
Sequence of CYP2C9 (P11712 whole entry): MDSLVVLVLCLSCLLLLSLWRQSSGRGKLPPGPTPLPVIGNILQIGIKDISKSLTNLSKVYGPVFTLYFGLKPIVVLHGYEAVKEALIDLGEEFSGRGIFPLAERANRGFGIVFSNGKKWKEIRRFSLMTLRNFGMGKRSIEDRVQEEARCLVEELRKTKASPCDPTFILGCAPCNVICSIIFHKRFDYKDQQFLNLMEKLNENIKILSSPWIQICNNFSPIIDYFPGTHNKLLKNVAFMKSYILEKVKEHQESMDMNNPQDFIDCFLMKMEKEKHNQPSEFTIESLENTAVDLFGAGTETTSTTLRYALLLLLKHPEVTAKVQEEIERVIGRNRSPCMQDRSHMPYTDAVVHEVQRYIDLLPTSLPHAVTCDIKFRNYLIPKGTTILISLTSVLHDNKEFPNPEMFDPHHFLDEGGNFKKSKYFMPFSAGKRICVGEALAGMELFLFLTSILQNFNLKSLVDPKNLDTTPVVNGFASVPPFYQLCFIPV
Summary of the method: (§2)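 P450-Glo luminescent platform: CYP action on each substrate generates light; decreased light taken as inhibition.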

[5] = target: T2, CYP1A2 (Homo sapiens, UniProt P05177); test: Inhibition of human CYP1A2 at 10 uM by P450-Glo assay relative to control; type: ADME; summary of the method: as §2
T2 sequence (P05177 whole entry): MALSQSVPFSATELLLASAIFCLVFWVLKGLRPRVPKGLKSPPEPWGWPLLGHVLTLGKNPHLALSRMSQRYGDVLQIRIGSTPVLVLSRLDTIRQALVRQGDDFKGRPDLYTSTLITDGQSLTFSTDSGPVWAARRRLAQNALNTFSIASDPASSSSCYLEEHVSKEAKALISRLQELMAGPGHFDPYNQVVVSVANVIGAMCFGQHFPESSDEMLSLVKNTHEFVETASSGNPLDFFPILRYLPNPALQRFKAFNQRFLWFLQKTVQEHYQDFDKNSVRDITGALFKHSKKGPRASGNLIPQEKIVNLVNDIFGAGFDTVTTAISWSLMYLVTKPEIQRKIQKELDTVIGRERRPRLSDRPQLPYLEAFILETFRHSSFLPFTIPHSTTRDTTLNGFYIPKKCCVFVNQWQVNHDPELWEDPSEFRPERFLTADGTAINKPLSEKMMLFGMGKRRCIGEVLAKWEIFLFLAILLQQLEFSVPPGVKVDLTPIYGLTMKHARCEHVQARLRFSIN

[6] = tested on: Trypanosoma brucei; test: Inhibition of Trypanosoma brucei glyceraldehyde-3-phosphate dehydrogenase at 10 uM using GAP as substrate in presence of NAD+ by spectrophotometric method relative to control
Summary of the method: (§3)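 Recombinant TbGAPDH (200–300 μg protein) in 10 mM triethanolamine, 1.7 mM NaHCO3, 100 mM KCl, 5 mM MgSO4, 1 mM EDTA, pH 7.6, 25 °C, with 400 μM NAD+, 500 μM KH2PO4, 300 μM GAP; NAD+ reduction followed at 340 nm; inhibitors from DMSO stocks; triplicate; reported as percentage activity.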

[7] = target: hERG (KCNH2) (Homo sapiens, UniProt Q12809); test: Inhibition of Tracer Red binding to human ERG expressed in membranes at 10 uM by fluorescence polarization assay relative to control; conditions: membranes expressing human ERG, probe Tracer Red
Sequence of hERG (KCNH2) (Q12809 whole entry): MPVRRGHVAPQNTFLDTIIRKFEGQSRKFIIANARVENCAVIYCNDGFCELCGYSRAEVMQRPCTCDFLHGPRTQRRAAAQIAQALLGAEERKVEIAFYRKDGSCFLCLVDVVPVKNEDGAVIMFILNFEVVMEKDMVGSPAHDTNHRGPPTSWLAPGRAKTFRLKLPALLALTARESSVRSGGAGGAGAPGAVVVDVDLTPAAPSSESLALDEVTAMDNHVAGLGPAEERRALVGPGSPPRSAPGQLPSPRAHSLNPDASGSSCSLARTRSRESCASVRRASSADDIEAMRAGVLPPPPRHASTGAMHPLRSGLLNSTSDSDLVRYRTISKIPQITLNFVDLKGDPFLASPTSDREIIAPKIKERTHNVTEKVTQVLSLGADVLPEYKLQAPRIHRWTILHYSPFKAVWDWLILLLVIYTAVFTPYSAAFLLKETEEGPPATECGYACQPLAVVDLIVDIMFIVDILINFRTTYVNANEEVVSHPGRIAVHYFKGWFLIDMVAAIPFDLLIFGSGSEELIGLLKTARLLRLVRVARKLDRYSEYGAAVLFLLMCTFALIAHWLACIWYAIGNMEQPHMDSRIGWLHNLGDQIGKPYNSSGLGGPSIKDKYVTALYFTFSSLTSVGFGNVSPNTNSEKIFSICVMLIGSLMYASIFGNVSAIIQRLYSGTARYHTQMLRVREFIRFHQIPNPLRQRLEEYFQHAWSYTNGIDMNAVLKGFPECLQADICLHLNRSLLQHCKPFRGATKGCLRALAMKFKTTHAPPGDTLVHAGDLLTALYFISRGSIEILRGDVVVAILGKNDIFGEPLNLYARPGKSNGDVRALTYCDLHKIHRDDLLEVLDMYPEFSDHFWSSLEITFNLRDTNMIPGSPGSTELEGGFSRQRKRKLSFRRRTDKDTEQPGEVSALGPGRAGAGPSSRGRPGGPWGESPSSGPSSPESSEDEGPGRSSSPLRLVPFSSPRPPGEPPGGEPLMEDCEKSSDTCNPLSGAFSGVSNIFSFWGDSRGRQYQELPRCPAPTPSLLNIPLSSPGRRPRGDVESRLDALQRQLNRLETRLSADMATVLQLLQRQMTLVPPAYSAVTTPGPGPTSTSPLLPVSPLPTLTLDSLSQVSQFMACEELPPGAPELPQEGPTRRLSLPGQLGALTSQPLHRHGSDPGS
Summary of the method: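 Fluorescence polarization displacement of a high-affinity red fluorescent tracer from hERG channel–containing membrane fraction.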

[8] = target: CYP2D6 (Homo sapiens, UniProt P10635); test: Inhibition of human CYP2D6 at 10 uM by P450-Glo assay relative to control; type: ADME; summary of the method: as §2
Sequence of CYP2D6 (P10635 whole entry): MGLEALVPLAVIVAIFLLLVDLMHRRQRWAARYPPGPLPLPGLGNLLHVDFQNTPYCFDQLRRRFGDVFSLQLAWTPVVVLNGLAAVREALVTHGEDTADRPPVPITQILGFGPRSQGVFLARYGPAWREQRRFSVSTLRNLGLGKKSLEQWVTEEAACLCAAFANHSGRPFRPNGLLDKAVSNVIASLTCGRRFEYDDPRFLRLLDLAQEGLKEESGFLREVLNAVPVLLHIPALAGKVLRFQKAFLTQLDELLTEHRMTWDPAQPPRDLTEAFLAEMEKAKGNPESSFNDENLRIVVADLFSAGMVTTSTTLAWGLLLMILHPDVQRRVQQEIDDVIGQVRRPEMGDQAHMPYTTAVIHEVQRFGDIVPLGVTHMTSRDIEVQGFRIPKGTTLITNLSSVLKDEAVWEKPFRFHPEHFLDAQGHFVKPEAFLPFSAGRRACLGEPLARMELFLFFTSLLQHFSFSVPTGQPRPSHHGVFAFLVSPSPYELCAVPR

[9] = tested on: Trypanosoma brucei brucei; test: Growth inhibition of Trypanosoma brucei brucei Lister 427 bloodstream forms at 10 uM by SYBR Green based assay relative to control; type: functional; conditions: read-out: GI
[10] = Solubility in pH 7.4 Hanks simulated body fluid after overnight incubation by nephelometry; type: physicochemical
[11] = target: T3, Pteridine reductase, putative (Trypanosoma brucei) (UniProt Q581W1); test: Inhibition of Trypanosoma brucei pteridine reductase 1 assessed as reduction in conversion of dihydrobiopterin to tetrahydrobiopterin at 20 uM up to 50 mins in presence of NADPH by cytochrome c reduction coupled photometric assay relative to control
T3 sequence (whole entry): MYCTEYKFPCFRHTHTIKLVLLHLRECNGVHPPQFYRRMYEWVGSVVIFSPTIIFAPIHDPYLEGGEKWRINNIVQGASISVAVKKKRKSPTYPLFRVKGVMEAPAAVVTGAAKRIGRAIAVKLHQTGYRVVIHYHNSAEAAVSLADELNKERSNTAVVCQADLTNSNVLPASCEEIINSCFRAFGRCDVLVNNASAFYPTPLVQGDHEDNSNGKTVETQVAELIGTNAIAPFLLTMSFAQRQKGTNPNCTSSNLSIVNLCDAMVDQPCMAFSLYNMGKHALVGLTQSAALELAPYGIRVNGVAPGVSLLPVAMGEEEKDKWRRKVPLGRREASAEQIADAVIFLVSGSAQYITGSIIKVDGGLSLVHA

[12] = target: CYP3A4 (Homo sapiens, UniProt P08684); test: Inhibition of human CYP3A4 at 10 uM by P450-Glo assay relative to control; type: ADME; summary of the method: as §2
Sequence of CYP3A4 (P08684 whole entry): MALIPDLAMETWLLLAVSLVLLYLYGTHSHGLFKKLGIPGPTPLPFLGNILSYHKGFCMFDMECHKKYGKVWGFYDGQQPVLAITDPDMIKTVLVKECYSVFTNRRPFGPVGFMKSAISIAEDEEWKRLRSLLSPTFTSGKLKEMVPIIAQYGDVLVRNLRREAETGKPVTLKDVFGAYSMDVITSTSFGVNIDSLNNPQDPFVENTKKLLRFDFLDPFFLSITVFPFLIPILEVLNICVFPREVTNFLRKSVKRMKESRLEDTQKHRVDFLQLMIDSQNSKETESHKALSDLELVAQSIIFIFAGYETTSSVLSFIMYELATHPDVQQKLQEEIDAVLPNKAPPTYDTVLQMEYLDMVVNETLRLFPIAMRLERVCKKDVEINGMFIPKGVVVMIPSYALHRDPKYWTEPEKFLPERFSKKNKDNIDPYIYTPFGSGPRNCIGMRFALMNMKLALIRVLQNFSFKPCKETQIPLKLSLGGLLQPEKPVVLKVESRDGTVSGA

[13] = target: T4, Trypanothione reductase (Trypanosoma cruzi, UniProt P28593); test: Mixed-type inhibition of Trypanosoma cruzi trypanothione reductase assessed as reduction in NADPH consumption using varying levels of trypanothione disulfide as substrate by Lineweaver-Burk plot analysis
T4 sequence (P28593 whole entry): as the sequence (P28593 whole entry, looked up) above
Summary of the method: (§4)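 Same TcTR assay with two fixed inhibitor concentrations and TS2 at 20, 40, 60, 100, 200 μM; inhibition type from Lineweaver–Burk plots; Ki by nonlinear least-squares fit of direct plot; inhibitor assays at least duplicate.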

[14] = Cytotoxicity against human A549 cells assessed as cell growth at 10 uM by CellTiter-Glo assay relative to control; type: cell-based; conditions: read-out: Activity
Summary of the method: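 A549 cells; cellular ATP measured by CellTiter-Glo luminescence as a proxy for cell number; paclitaxel 10 μM as positive control.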

[15] = target: CYP2C19 (Homo sapiens, UniProt P33261); test: Inhibition of human CYP2C19 at 10 uM by P450-Glo assay relative to control; type: ADME; summary of the method: as §2
Sequence of CYP2C19 (P33261 whole entry): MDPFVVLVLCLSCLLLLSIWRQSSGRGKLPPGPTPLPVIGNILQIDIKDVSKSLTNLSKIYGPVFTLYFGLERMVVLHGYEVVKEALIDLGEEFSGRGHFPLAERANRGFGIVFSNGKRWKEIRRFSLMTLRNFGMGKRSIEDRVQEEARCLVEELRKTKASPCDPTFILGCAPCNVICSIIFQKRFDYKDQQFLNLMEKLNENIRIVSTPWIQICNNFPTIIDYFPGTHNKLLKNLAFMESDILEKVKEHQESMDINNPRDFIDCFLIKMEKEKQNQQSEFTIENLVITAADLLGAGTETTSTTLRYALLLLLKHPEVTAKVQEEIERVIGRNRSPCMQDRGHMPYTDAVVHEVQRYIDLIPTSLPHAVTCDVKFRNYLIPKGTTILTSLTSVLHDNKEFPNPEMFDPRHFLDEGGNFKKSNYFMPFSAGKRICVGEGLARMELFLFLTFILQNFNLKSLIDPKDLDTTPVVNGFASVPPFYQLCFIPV

[16] = tested on: Leishmania infantum; test: Growth inhibition of Leishmania infantum MHOM/BR/72/BH046 amastigotes infected in human THP1 cells at 10 uM after 48 hrs by Draq 5 staining based high-content automated imaging analysis relative to control; type: functional; conditions: MHOM/BR/72/BH046, THP-1, 48 h, read-out: GI
Summary of the method: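 THP-1 cells differentiated 48 h with 50 ng/mL PMA, infected 24 h with 6-day-old promastigotes (50 per cell), then treated 48 h; 0.5% DMSO negative, 10 µM amphotericin B positive. Paraformaldehyde-fixed, Draq5-stained, imaged; infection ratio normalized to DMSO-treated infected and non-infected controls.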

[17] = Solubility in PBS after overnight incubation by nephelometry; type: physicochemical
[18] = target: Trypanothione reductase (Trypanosoma cruzi) (UniProt P28593); test: Inhibition of Trypanosoma cruzi trypanothione reductase assessed as reduction in NADPH consumption at 10 uM using 100 uM trypanothione disulfide as substrate by spectrophotometric method; summary of the method: as §1
[19] = tested on: Trypanosoma cruzi; test: Growth inhibition of Trypanosoma cruzi Y trypamastigotes infected in human U2OS cells at 10 uM after 72 hrs by Draq 5 staining based high-content automated imaging analysis relative to control; type: functional; conditions: read-out: GI
Summary of the method: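 U2OS cells (3,000/well) co-seeded with Y strain trypomastigotes at 5:1 right after compound addition; 72 h at 37 °C, 5% CO2. Fixed, stained, imaged and normalized as for the Leishmania assay; host toxicity from cell ratio against negative-control wells.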

[20] = target: T4, Trypanothione reductase; test: Inhibition of Trypanosoma cruzi trypanothione reductase
[21] = Inhibition of Trypanosoma brucei glyceraldehyde-3-phosphate dehydrogenase
[22] = target: Trypanothione reductase (Trypanosoma cruzi) (UniProt P28593); test: Inhibition of Trypanosoma cruzi trypanothione reductase assessed as reduction in NADPH consumption at 20 uM using 100 uM trypanothione disulfide as substrate by spectrophotometric method relative to control; summary of the method: as §1
[23] = target: T3, Pteridine reductase, putative (Trypanosoma brucei); test: Inhibition of Trypanosoma brucei pteridine reductase 1 assessed as reduction in conversion of dihydrobiopterin to tetrahydrobiopterin at 10 uM up to 50 mins in presence of NADPH by cytochrome c reduction coupled photometric assay relative to control
[24] = target: T1, Pteridine reductase 1 (Leishmania major); test: Inhibition of Leishmania major pteridine reductase 1 assessed as reduction in conversion of dihydrobiopterin to tetrahydrobiopterin at 10 uM up to 50 mins in presence of NADPH by cytochrome c reduction coupled photometric assay relative to control
[25] = target: Trypanothione reductase (Trypanosoma cruzi) (UniProt P28593); test: Inhibition of Trypanosoma cruzi trypanothione reductase assessed as reduction in NADPH consumption at 20 uM using 40 uM trypanothione disulfide as substrate by spectrophotometric method relative to control; summary of the method: as §1
[26] = target: T4, Trypanothione reductase; test: Non-competitive inhibition of Trypanosoma cruzi trypanothione reductase assessed as reduction in NADPH consumption using varying levels of trypanothione disulfide as substrate by Lineweaver-Burk plot analysis; summary of the method: as §4
[27] = target: T3, Pteridine reductase, putative (Trypanosoma brucei); test: Inhibition of Trypanosoma brucei pteridine reductase 1 assessed as reduction in conversion of dihydrobiopterin to tetrahydrobiopterin at 50 uM up to 50 mins in presence of NADPH by cytochrome c reduction coupled photometric assay relative to control
[28] = target: T1, Pteridine reductase 1 (Leishmania major); test: Inhibition of Leishmania major pteridine reductase 1 assessed as reduction in conversion of dihydrobiopterin to tetrahydrobiopterin at 50 uM up to 50 mins in presence of NADPH by cytochrome c reduction coupled photometric assay relative to control
[29] = Inhibition of Trypanosoma brucei glyceraldehyde-3-phosphate dehydrogenase using GAP as substrate in presence of NAD+ by spectrophotometric method; summary of the method: as §3
[30] = target: Trypanothione reductase (Trypanosoma cruzi) (UniProt P28593); test: Inhibition of Trypanosoma cruzi trypanothione reductase assessed as reduction in NADPH consumption at 100 uM using 100 uM trypanothione disulfide as substrate by spectrophotometric method relative to control; summary of the method: as §1
[31] = target: Trypanothione reductase (Trypanosoma cruzi) (UniProt P28593); test: Inhibition of Trypanosoma cruzi trypanothione reductase assessed as reduction in NADPH consumption at 100 uM using 40 uM trypanothione disulfide as substrate by spectrophotometric method relative to control; summary of the method: as §1
[32] = tested on: Trypanosoma brucei brucei; test: Growth inhibition of Trypanosoma brucei brucei Lister 427 bloodstream forms at 50 uM by SYBR Green based assay relative to control; type: functional; conditions: read-out: GI

Row | SMILES | Activity [2] [%] | inhibition at 10 µM [4] [%] | inhibition at 10 µM [5] [%] | inhibition [6] [%] | inhibition at 10 µM [7] [%] | inhibition at 10 µM [8] [%] | solubility kinetic [10] [µM] | inhibition at 10 µM [12] [%] | viability at 10 µM [14] [%] | inhibition at 10 µM [15] [%] | solubility kinetic [17] [µM] | other results
1 | O=C1c2oc3c(c2C(=O)c2cccc(O)c21)c(=O)oc1ccccc13 | 82.16 | 61.5 | 57.3 | 64 | 67.1 | 102 | 70 (≈ 23.3 µg/mL) | 40.8 | 138 | 107 | 14 (≈ 4.65 µg/mL) | inhibition [1]: 65%; inhibition [3]: 28.1%; inhibition of growth at 10 µM [9]: < 20%; inhibition [11]: 0.94%; Ki [13]: 5.6 µM; inhibition of growth at 10 µM [16]: < 20%; inhibition [18]: 37.8%; inhibition of growth at 10 µM [19]: < 20%
2 | CN(C)CCOc1cc2ccc(OC3=CC(=O)c4cc5ccccc5cc4C3=O)cc2oc1=O |  |  |  |  |  |  |  |  |  |  |  | Ki [20]: 2.3 µM; IC50 [21]: 5.4 µM
3 | COc1cccc2c1C(=O)c1oc3c(c1C2=O)c(=O)oc1ccccc13 | 89.95 | 89.3 | 99.2 |  | 42.7 | 108 | 35 (≈ 12.1 µg/mL) | 38.5 | 166 | 55.5 | 70 (≈ 24.2 µg/mL) | inhibition [22]: 41.1%; inhibition [23]: -5.69%; inhibition [24]: -3.51%; inhibition [25]: 42.6%; Ki [26]: 22.4 µM
4 | Nc1ccc2oc(=O)c3c4c(oc3c2c1)C(=O)c1c(O)cccc1C4=O | 97.94 | 85.9 | 37.8 | 75 | -7.99 | 71.5 | 35 (≈ 12.2 µg/mL) | 46.8 | 157 | 63.6 | 14 (≈ 4.86 µg/mL) | inhibition [27]: 5.82%; inhibition [28]: 6.19%; IC50 [29]: 2.1 µM; inhibition [30]: inactive; inhibition [31]: inactive; inhibition of growth at 50 µM [32]: 77%
